Data: ChEMBL document CHEMBL4765483 (J Med Chem, 2021)

Assays:
Settings in all cases: Cell membrane
[1] = molecular target: T1, Adenosine receptor A2b (Homo sapiens) (UniProt P29275); test: Displacement of [3H]DPCPX from human adenosine A2B receptor expressed in HEK293 cell membranes at 1 uM incubated for 30 mins by scintillation counting method
T1 sequence (whole entry): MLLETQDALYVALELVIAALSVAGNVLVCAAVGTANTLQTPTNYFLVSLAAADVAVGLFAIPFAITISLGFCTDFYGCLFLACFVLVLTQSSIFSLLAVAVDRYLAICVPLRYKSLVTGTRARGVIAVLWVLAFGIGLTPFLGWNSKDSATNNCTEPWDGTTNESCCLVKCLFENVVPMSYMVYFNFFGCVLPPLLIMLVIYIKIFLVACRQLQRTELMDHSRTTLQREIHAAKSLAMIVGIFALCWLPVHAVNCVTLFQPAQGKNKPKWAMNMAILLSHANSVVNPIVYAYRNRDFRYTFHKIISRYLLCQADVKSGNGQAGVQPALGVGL

[2] = molecular target: T2, Adenosine receptor A3 (Homo sapiens) (UniProt P0DMS8); test: Displacement of [3H]NECA from adenosine A3 receptor expressed in human HeLa cell membranes at 1 uM incubated for 180 mins by scintillation counting method
T2 sequence (whole entry): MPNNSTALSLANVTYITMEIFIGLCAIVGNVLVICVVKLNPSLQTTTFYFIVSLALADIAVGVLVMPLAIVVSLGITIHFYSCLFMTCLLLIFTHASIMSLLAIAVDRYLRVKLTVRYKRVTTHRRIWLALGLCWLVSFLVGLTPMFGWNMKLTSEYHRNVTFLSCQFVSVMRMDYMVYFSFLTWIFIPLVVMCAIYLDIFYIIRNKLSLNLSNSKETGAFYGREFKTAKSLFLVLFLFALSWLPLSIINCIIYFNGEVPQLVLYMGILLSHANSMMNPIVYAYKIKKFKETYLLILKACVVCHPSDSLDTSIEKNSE
In short: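 hA3AR in HeLa membranes (3 pmol/mg protein) with 10 nM [3H]NECA (KD 8.7 nM); nonspecific binding with 100 μM R-PIA; incubated 180 min at 25 °C, washed, filtered, radioactivity counted.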

[3] = molecular target: Adenosine receptor A2a (Homo sapiens) (UniProt P29274); test: Displacement of [3H]ZM2421385 from adenosine A2A receptor expressed in human HeLa cell membranes at 1 uM incubated for 30 mins by scintillation counting method
Adenosine receptor A2a (Homo sapiens), sequence (P29274 whole entry): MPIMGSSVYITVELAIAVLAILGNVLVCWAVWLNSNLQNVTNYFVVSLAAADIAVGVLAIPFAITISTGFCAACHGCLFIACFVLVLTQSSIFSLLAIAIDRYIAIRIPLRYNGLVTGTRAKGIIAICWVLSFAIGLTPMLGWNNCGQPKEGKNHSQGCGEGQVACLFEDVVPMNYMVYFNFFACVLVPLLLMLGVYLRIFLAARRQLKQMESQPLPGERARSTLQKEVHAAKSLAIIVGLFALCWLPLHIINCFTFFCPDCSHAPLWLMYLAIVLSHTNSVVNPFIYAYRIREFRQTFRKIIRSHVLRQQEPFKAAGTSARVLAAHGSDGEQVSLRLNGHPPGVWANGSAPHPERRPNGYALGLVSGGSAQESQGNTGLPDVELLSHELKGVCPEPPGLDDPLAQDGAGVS

[4] = molecular target: T3, Adenosine receptor A1 (Homo sapiens) (UniProt P30542); test: Displacement of [3H]DPCPX from human adenosine A1 receptor expressed in CHO cell membranes at 1 uM incubated for 60 mins by scintillation counting method
T3 sequence (whole entry): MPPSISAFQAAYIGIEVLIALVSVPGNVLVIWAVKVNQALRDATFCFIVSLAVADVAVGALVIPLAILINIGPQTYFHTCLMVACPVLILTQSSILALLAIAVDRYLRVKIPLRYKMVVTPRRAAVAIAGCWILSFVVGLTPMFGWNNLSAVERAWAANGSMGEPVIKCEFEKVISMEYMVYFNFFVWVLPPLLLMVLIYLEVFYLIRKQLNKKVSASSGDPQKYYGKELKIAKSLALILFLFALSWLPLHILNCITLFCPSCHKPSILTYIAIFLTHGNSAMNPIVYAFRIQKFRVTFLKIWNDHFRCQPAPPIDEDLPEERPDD

## CC1=C(C(=O)OCc2ccccc2)C(c2ccoc2)NC(=O)N1C (racemic)
[1]; filed as antagonist
  inhibition: 49%
[2]
  inhibition: 25%
[3]
  inhibition: 37%
[4]
  inhibition: 51%

## CC1=C(C(=O)OCc2ccccc2)C(c2ccoc2)NC(=S)N1 (racemic)
[1]
  inhibition: 36%
[2]
  inhibition: 20%
[3]
  inhibition: 16%
[4]
  inhibition: 25%

## CC1=C(C(=O)OCc2ccccc2)C(c2ccsc2)NC(=O)N1 (racemic)
[1]; filed as antagonist
  inhibition: 44%
[2]
  inhibition: 25%
[3]
  inhibition: 21%
[4]
  inhibition: 57%

## CC1=C(C(=O)OCc2ccccc2)C(c2ccsc2)NC(=S)N1 (racemic)
[1]
  inhibition: 10%
[2]
  inhibition: 2%
[3]
  inhibition: 16%
[4]
  inhibition: 3%

## CCCOC(=O)C1=C(C)N(C)C(=O)NC1c1ccco1 (racemic)
[1]
  inhibition: 23%
[2]
  inhibition: 8%
[3]
  inhibition: 2%
[4]
  inhibition: 3%

## CCCOC(=O)C1=C(C)N(C)C(=O)NC1c1cccs1 (racemic)
[1]
  inhibition: 1%
[2]
  inhibition: 4%
[3]
  inhibition: 1%
[4]
  inhibition: 9%

## CCCOC(=O)C1=C(C)N(C)C(=O)NC1c1ccoc1 (racemic)
[1]
  inhibition: 2%
[2]
  inhibition: 16%
[3]
  inhibition: 1%
[4]
  inhibition: 1%

## CCCOC(=O)C1=C(C)NC(=O)NC1c1ccco1 (racemic)
[2]
  inhibition: 3%

## CCCOC(=O)C1=C(C)NC(=S)NC1c1ccco1 (racemic)
[1]; filed as antagonist
  inhibition: 46%
[2]
  inhibition: 1%
[3]
  inhibition: 2%
[4]
  inhibition: 1%

## CCCOC(=O)C1=C(C)NC(=S)NC1c1cccs1 (racemic)
[1]
  inhibition: 3%
[2]
  inhibition: 10%
[3]
  inhibition: 1%
[4]
  inhibition: 7%

## CCCOC(=O)C1=C(C)NC(=S)NC1c1ccoc1 (racemic)
[1]; filed as antagonist
  inhibition: 45%
[2]
  inhibition: 3%
[3]
  inhibition: 2%
[4]
  inhibition: 4%

## CCCOC(=O)C1=C(C)NC(=S)NC1c1ccsc1 (racemic)
[1]
  inhibition: 26%
[2]
  inhibition: 1%
[3]
  inhibition: 1%
[4]
  inhibition: 5%

## CCOC(=O)C1=C(C)N(C)C(=O)NC1c1ccco1 (racemic)
[3]
  inhibition: 1%

## CCOC(=O)C1=C(C)N(C)C(=O)NC1c1cccs1 (racemic)
[2]
  inhibition: 2%
[3]
  inhibition: 1%
[4]
  inhibition: 1%

## CCOC(=O)C1=C(C)N(C)C(=O)NC1c1ccsc1 (racemic)
[1]; filed as antagonist
  inhibition: 53%
[3]
  inhibition: 23%
[4]
  inhibition: 32%

## CCOC(=O)C1=C(C)NC(=O)NC1c1cccs1 (racemic)
[1]; filed as antagonist
  inhibition: 41%

## COC(=O)C1=C(C)N(C)C(=O)NC1c1ccco1 (racemic)
[1]
  inhibition: 31%
[2]
  inhibition: 9%
[3]
  inhibition: 1%
[4]
  inhibition: 45%

## COC(=O)C1=C(C)N(C)C(=O)NC1c1cccs1 (racemic)
[1]
  inhibition: 17%
[2]
  inhibition: 15%
[3]
  inhibition: 49%
[4]
  inhibition: 30%

## COC(=O)C1=C(C)N(C)C(=O)NC1c1ccoc1 (racemic)
[1]
  inhibition: 7%
[2]
  inhibition: 7%
[3]
  inhibition: 5%
[4]
  inhibition: 15%

## COC(=O)C1=C(C)NC(=O)NC1c1cccs1 (racemic)
[1]
  inhibition: 19%
[2]
  inhibition: 3%
[3]
  inhibition: 1%
[4]
  inhibition: 6%

## COC(=O)C1=C(C)NC(=O)NC1c1ccoc1 (racemic)
[1]; filed as antagonist
  inhibition: 42%
[2]
  inhibition: 2%
[3]
  inhibition: 3%
[4]
  inhibition: 8%

## COC(=O)C1=C(C)NC(=O)NC1c1ccsc1 (racemic)
[1]
  inhibition: 36%
[2]
  inhibition: 3%
[3]
  inhibition: 2%
[4]
  inhibition: 7%

## COC(=O)C1=C(C)NC(=S)NC1c1cccs1 (racemic)
[1]
  inhibition: 10%
[2]
  inhibition: 1%
[3]
  inhibition: 1%
[4]
  inhibition: 1%

## COC(=O)C1=C(C)NC(=S)NC1c1ccoc1 (racemic)
[1]; filed as antagonist
  inhibition: 48%
[2]
  inhibition: 3%
[3]
  inhibition: 1%
[4]
  inhibition: 25%

## COC(=O)C1=C(C)NC(=S)NC1c1ccsc1 (racemic)
[1]
  inhibition: 38%
[2]
  inhibition: 3%
[3]
  inhibition: 1%
[4]
  inhibition: 3%
